Experimental data published in ChEMBL document CHEMBL1146492, “Cytotoxic constituents of the twigs and leaves of Aglaia rubiginosa” (J Nat Prod, 2004).
pEC50: −log10 of the molar value.

Legend:
[1] = Cytotoxicity against human telomerase reverse transcriptase expressing human RPE1 cells; type: functional, TERT-RPE1; conditions: for pEC50: Homo sapiens, RPE-1, read-out: ED50 (the source's name)
LNCaP = test: Cytotoxicity against human LNCAP cells; type: functional; conditions: for pEC50: Homo sapiens, LNCaP, read-out: ED50 (the source's name)
Outline: (§1)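 Cytotoxicity was tested on a panel of human cancer cell lines following established protocols, with ED50 as the read-out. Extracts, fractions and isolates from twigs and leaves were run the same way.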

Lu1 = test: Cytotoxicity against human Lu1 cells; type: functional; conditions: for pEC50: Homo sapiens, Lu1, read-out: ED50 (the source's name); outline: as §1
Col2 = test: Cytotoxicity against human Col2 cells; type: functional, cell-based; outline: as §1
KB = test: Cytotoxicity against human KB cells; type: functional; conditions: for pEC50: Homo sapiens, KB, read-out: ED50 (the source's name); outline: as §1
[2] = Cytotoxicity against HUVEC; type: cell-based; conditions: human, HUVEC cells; read-out: ED50 (the source's name)
[3] = read-out: ED50 (the source's name)

| SMILES | ED50 [1] [µM] | ED50 (LNCaP) [µM] | ED50 (Lu1) [µM] | pEC50 (Col2; read-out: EC50) | ED50 (KB) [µM] | CC50 [2] [µM] | pEC50 [1] | pEC50 (LNCaP) | pEC50 (Lu1) | pEC50 (Col2; [3]) | pEC50 (KB) |
| --- | --- | --- | --- | --- | --- | --- | --- | --- | --- | --- | --- |
| CC(C)=CC[C@@H](O)[C@@H](C)[C@H]1CC[C@H]2C3=CCC4[C@@H](O)[C@@H](O)CC[C@]4(C)[C@H]3CC[C@]12C (stereo partly drawn) | > 1 | > 1 | > 1 | < 6.00 | > 1 | > 1 |  |  |  |  |  |
| COc1ccc([C@@]23Oc4cc(OC)cc(OC)c4[C@]2(O)[C@H](OC(C)=O)C[C@H]3c2ccccc2)cc1 |  |  |  |  |  | 0.231 | 6.68 | 6.56 | 6.68 | 6.72 | 6.83 |
| C=C(C)[C@@H]1CC[C@]2(C)[C@H](CC[C@@H]3[C@@H]([C@@](C)(O)C/C=C/C(C)(C)O)CC[C@]32C)[C@@]1(C)CCC(=O)O | > 1 | > 1 | > 1 | < 6.00 | > 1 | > 1 |  |  |  |  |  |
| C=C(C)[C@@H]1CC[C@]2(C)[C@H](CC[C@@H]3[C@@H]([C@@](C)(O)C/C=C/C(C)(C)O)CC[C@]32C)[C@@]1(C)CCC(=O)OC | > 1 | > 1 | > 1 | < 6.00 | > 1 | > 1 |  |  |  |  |  |
| COc1ccc(-c2oc3cc(OC)cc(O)c3c(=O)c2OC)cc1 | > 1 | > 1 | > 1 | < 6.00 | > 1 | > 1 |  |  |  |  |  |
| COC(=O)[C@H]1[C@@H](O)[C@@]2(O)c3c(OC)cc(OC)cc3O[C@@]2(c2ccc(OC)cc2)[C@@H]1c1ccccc1 [AGLAFOLIN] |  |  |  |  |  | 0.203 | 6.74 | 6.49 | 6.79 | 6.61 | 6.85 |
| CC(C)(O)[C@@H]1CC[C@@](C)([C@H]2CC[C@]3(C)[C@@H]2CC[C@@H]2[C@@]4(C)CCC(=O)C(C)(C)[C@@H]4CC[C@]23C)O1 [CABRALEONE] | > 1 | > 1 | > 1 | < 6.00 | > 1 | > 1 |  |  |  |  |  |
| CC[C@@]1(O)C(=O)OCc2c1cc1n(c2=O)Cc2cc3ccccc3nc2-1 [CAMPTOTHECIN] |  |  |  |  |  | 0.258 | 6.64 | 7.55 | 7.54 | 7.24 | 7.66 |
| O=C1C[C@@H](c2ccc(O)c(O)c2)Oc2cc(O)cc(O)c21 [ERIODICTYOL] | > 1 | > 1 | > 1 | < 6.00 | > 1 | > 1 |  |  |  |  |  |
| O=C1C[C@@H](c2ccc(O)cc2)Oc2cc(O)cc(O)c21 [NARINGENIN] | > 1 | > 1 | > 1 | < 6.00 | > 1 | > 1 |  |  |  |  |  |
| CC(=O)O[C@H]1C(=O)[C@@]2(C)[C@H]([C@H](OC(=O)c3ccccc3)[C@]3(O)C[C@H](OC(=O)[C@H](O)[C@@H](NC(=O)c4ccccc4)c4ccccc4)C(C)=C1C3(C)C)[C@]1(OC(C)=O)CO[C@@H]1C[C@@H]2O [PACLITAXEL] |  |  |  |  |  | 0.105 | 7.64 | 8.30 | 8.70 | 7.34 | 9.40 |
| COc1ccc([C@@]23Oc4cc(OC)cc(OC)c4[C@]2(O)[C@H](O)[C@H](C(=O)O)[C@H]3c2ccccc2)cc1 [ROCAGLOIC ACID] |  |  |  |  |  | 0.209 | 6.68 | 6.98 | 7.20 | 6.68 | 6.69 |
| C=C(C)[C@@H]1CC[C@]2(C)[C@H](CC[C@@H]3[C@@H]([C@]4(C)CC[C@H](C(C)(C)O)O4)CC[C@]32C)[C@@]1(C)CCC(=O)O [SHOREIC ACID] | > 1 | > 1 | > 1 | < 6.00 | > 1 | > 1 |  |  |  |  |  |
